Published values pooled from the literature.
Each line is one published result; the experiments were not run side by side.
Organism: Escherichia coli
Effect on: microbial growth

CCN1CCC(CCNCc2cc3cc(Br)ccc3nc2SCc2ccccc2)CC1 — MIC (broth dilution): 32 µg/mL
Cc1onc(-c2ccccc2)c1C(=O)N[C@@H]1C(=O)N2[C@@H]1SC(C)(C)[C@@H]2C(=O)O — MIC (broth dilution; ATCC25922): < 0.5 µg/mL
CCCCCCCCCCCC[N+](C)(C)Cc1ccccc1 — MIC: 63 µM
NC[C@H]1O[C@H](O[C@H]2[C@H](O)[C@@H](O[C@H]3O[C@H](CO)[C@@H](O)[C@H](N)[C@H]3O)[C@H](N)C[C@@H]2N)[C@H](N)C[C@@H]1O — MIC: ≤ 1 µg/mL
CN1CCN(CCNCc2cc3cc(-c4ccccc4)ccc3nc2SCc2ccccc2)CC1 — MIC (broth dilution): 16 µg/mL
COc1ccc2ccc(O)c(/C=N/[C@H]3CCCC[C@H]3/N=C/c3ccc(OCCN4CCCCC4)cc3O)c2c1 — MIC (broth dilution; clinical isolate): > 40 µM
CNC(C)C1CCC(N)C(OC2C(N)CC(N)C(OC3OCC(C)(O)C(NC)C3O)C2O)O1 (stereo not shown) — MIC (broth dilution): 2 µg/mL
c1ccc(CSc2nc3ccccc3cc2CNCc2ccc(N3CCCCC3)cc2)cc1 — MIC (broth dilution): > 128 µg/mL
N#CC(C#N)=C1SC(C(=O)c2ccc(Nc3cnccn3)cc2)=NN1c1ccccc1 — MIC (broth dilution; ATCC10536): 50 µg/mL
Brc1ccc2nc(SCc3ccccc3)c(CNCCC3CCN(C4CCCC4)CC3)cc2c1 — MIC (broth dilution): 32 µg/mL
Cc1ccc2[nH]nc(-c3nnc(Nc4ccc(Cl)c(Cl)c4)s3)c2c1 — MIC (ATCC25922): 140 µg/mL
CO/N=C(\C(=O)N[C@@H]1C(=O)N2C(C(=O)O)=C(CSc3nc(=O)c(=O)[nH]n3C)CS[C@H]12)c1csc(N)n1 — MIC (broth dilution; ATCC25922): 16 µg/mL
CC(C)(O/N=C(\C(=O)N[C@@H]1C(=O)N2C(C(=O)[O-])=C(C[n+]3ccccc3)CS[C@H]12)c1csc(N)n1)C(=O)O — MIC: 0.25 µg/mL
CC(C)c1ccc(/C=C2\N=C(SCC(=O)O)N(c3ccccc3)C2=O)cc1 — MIC (broth dilution; ATCC25 ATCC25922): 15 µg/mL
COc1cc2cc(CNCCC3CCN(C4CCCC4)CC3)c(SCc3ccccc3)nc2c(OC)c1OC — MIC (broth dilution): > 128 µg/mL
N=c1sc(C(=O)c2ccc(Nc3cnccn3)cc2)nn1-c1ccc([N+](=O)[O-])cc1 — MIC (broth dilution; ATCC10536): 6.25 µg/mL
CCN(CC)c1ccc(C=NC(=S)c2ccccc2)c(O)c1 — MIC (broth dilution; ATCC25922): > 256 µg/mL
COc1ccc2ccc(O)c(/C=N/[C@H]3CCCC[C@H]3/N=C/c3c(O)cccc3F)c2c1 — MIC (broth dilution; clinical isolate): > 40 µM
Cc1ccc2[nH]nc(-c3nnc(Nc4ccc([N+](=O)[O-])cc4)s3)c2c1 — MIC (ATCC25922): 92.8 µg/mL
[H]/N=C(/N)N[C@H]1[C@H](O)[C@@H](O)[C@H](O[C@@H]2O[C@@H](C)[C@](O)(C=O)[C@H]2O[C@@H]2O[C@@H](CO)[C@H](O)[C@@H](O)[C@@H]2NC)[C@@H](N/C(N)=N\[H])[C@@H]1O — MIC (broth dilution; ATCC25922): 2 µg/mL
Cc1cc(Nc2nnc(-c3n[nH]c4ccc(C)cc34)s2)cc([N+](=O)[O-])c1 — MIC (ATCC25922): 166 µg/mL
CO/N=C(\C(=O)N[C@@H]1C(=O)N2C(C(=O)[O-])=C(C[N+]3(C)CCCC3)CS[C@H]12)c1csc(N)n1 — MIC: ≤ 0.12 µg/mL
Cc1ccc2[nH]nc(-c3nnc(Nc4ccc(Cl)cc4)s3)c2c1 — MIC (ATCC25922): 81.7 µg/mL
CC(=O)C1=NN(c2ccccc2)C(=C(C#N)C(=O)c2ccc(Nc3cnccn3)cc2)S1 — MIC (broth dilution; ATCC10536): 100 µg/mL
c1ccc(CSc2nc3ccc(-c4ccccc4)cc3cc2CNCc2ccc(CN3CCCC3)cc2)cc1 — MIC (broth dilution): > 128 µg/mL
CC1(C)S[C@@H]2[C@H](NC(=O)[C@H](N)c3ccccc3)C(=O)N2[C@H]1C(=O)O — MIC (broth dilution; ATCC25922; 18 h, dark): 16 µM
COc1ccc(-n2nc(C(=O)c3ccc(Nc4cnccn4)cc3)sc2=N)cc1 — MIC (broth dilution; ATCC10536): 12.5 µg/mL
CCOC(=O)C(C)c1n[nH]c2nc(N)[nH]c(=O)c2c1=O (stereo not shown) — MIC (broth dilution; BW25113; 18 h): > 100 µg/mL
Cc1cc(O)cc(Nc2nnc(-c3n[nH]c4ccc(C)cc34)s2)c1 — MIC (ATCC25922): 176 µg/mL
CN1CCN(CCNCc2cc3ccccc3nc2SCc2ccccc2)CC1 — MIC (broth dilution): 64 µg/mL
CC[C@H]1OC(=O)[C@H](C)[C@@H](O[C@H]2C[C@@](C)(OC)[C@@H](O)[C@H](C)O2)[C@H](C)[C@@H](O[C@@H]2O[C@H](C)C[C@H](N(C)C)[C@H]2O)[C@](C)(O)C[C@@H](C)CN(C)[C@H](C)[C@@H](O)[C@]1(C)O — MIC (broth dilution): 4 µM
CN(C)[C@@H]1C(O)=C(C(N)=O)C(=O)[C@@]2(O)C(O)=C3C(=O)c4c(O)cccc4[C@@](C)(O)[C@H]3C[C@@H]12 — MIC (broth dilution; ATCC25922; 16 h): 3.1 µM
CCN1CCN(c2cc3c(cc2F)c(=O)c(C(=O)O)cn3C2CC2)CC1 — MIC (broth dilution; ATCC25922): 0.0625 µg/mL
Cc1ccc2[nH]nc(-c3nnc(Nc4ccc(Br)cc4)s3)c2c1 — MIC (ATCC25922): 251 µg/mL
CCN(CC)c1ccc(C=NC(=O)c2ccccc2)c(O)c1 — MIC (broth dilution; ATCC25922): > 256 µg/mL
CC(=O)OCc1nn(C)c2nc(N)[nH]c(=O)c2c1=O — MIC (broth dilution; BW25113; 18 h): 25 µg/mL
O=C(N[C@H](CO)[C@H](O)c1ccc([N+](=O)[O-])cc1)C(Cl)Cl — MIC (broth dilution): 16 µg/mL
Cc1ccc2[nH]nc(-c3nnc(Nc4ccc(F)cc4)s3)c2c1 — MIC (ATCC25922): 51.9 µg/mL
COc1ccc2ccc(O)c(/C=N/[C@H]3CCCC[C@H]3/N=C/c3ccc(-c4ccccc4)cc3O)c2c1 — MIC (broth dilution; clinical isolate): > 40 µM
N#CC(C#N)=C1SC(C(=O)c2ccc(Nc3cnccn3)cc2)=NN1c1ccc([N+](=O)[O-])cc1 — MIC (broth dilution; ATCC10536): 12.5 µg/mL
CCCCCCCCN=c1ccn(CCCCCCCCCCn2ccc(=NCCCCCCCC)cc2)cc1 — MIC: 0.5 µM
COc1ccc(N2N=C(C(C)=O)SC2=C(C#N)C(=O)c2ccc(Nc3cnccn3)cc2)cc1 — MIC (broth dilution; ATCC10536): 6.25 µg/mL
C[C@@H](O)[C@H]1C(=O)N2C(C(=O)O)=C(S[C@@H]3CN[C@H](C(=O)N(C)C)C3)[C@H](C)[C@H]12 — MIC (ATCC25922; drug-resistant strain): 0.15 µg/mL
